Measured values as given in ChEMBL document CHEMBL1138571, “Design, synthesis and evaluation of tetrahydropyran based COX-1/-2 inhibitors” (Eur J Med Chem, 2009).

Experiments:
[1] = biological target: T1, Prostaglandin G/H synthase 2 (Ovis aries, UniProt P79208); test: Inhibition of ovine COX2
T1 sequence (P79208 whole entry): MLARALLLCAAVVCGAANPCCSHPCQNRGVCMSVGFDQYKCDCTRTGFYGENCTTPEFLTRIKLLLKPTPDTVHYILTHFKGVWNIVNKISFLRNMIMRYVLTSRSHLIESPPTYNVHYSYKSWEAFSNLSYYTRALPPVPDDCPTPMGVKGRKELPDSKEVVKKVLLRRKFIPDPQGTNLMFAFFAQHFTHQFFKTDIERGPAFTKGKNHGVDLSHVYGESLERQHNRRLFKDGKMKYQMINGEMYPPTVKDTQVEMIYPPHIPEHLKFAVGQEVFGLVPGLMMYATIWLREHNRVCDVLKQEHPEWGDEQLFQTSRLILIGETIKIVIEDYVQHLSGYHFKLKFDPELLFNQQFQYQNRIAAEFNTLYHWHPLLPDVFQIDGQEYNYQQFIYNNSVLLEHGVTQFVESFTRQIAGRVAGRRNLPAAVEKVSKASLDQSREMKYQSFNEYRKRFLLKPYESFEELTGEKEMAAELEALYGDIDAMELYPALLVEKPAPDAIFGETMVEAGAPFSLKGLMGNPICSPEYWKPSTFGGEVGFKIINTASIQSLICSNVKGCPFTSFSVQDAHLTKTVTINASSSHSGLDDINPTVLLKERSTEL

[2] = biological target: T2, Prostaglandin G/H synthase 1 (Ovis aries) (UniProt P05979); test: Inhibition of ovine COX1 at 10 uM
T2 sequence (whole entry): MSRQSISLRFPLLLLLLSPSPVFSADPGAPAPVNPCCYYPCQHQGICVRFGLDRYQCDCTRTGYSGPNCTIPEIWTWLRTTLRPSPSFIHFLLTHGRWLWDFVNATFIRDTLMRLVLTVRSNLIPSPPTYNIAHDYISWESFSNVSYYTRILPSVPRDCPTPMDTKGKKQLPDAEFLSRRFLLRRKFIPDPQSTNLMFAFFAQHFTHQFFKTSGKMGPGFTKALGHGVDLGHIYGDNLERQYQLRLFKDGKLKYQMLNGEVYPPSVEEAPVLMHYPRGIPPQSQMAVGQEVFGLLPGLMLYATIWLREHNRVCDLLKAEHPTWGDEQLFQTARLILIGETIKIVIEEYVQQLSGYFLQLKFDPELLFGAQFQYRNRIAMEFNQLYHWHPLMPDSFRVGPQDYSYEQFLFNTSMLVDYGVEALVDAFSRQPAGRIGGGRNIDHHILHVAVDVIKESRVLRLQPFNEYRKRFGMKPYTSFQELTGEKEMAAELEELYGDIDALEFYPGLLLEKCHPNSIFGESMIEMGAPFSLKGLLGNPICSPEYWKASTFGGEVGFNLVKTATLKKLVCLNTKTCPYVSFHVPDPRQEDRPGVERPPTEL
How it was run: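 Ovine COX-1 enzyme assay in 96-well format following a standard procedure. Compounds were tested at a single concentration of 10^-5 M, in duplicate. Results are expressed as % inhibition.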

[3] = biological target: T3, Prostaglandin G/H synthase 1 (Ovis aries, UniProt P05979); test: Inhibition of ovine COX1
T3 sequence (P05979 whole entry): T2 sequence (whole entry)

| Structure (SMILES) | IC50 [1] | inhibition [2] | IC50 [3] |
| --- | --- | --- | --- |
| C[C@]1(O)C[C@@H](CSC#N)O[C@@H](c2ccc(F)cc2)C1 | 1 µM | 34% | > 10 µM |
| C[C@]1(O)C[C@@H](CSC#N)O[C@@H](c2ccc([N+](=O)[O-])cc2)C1 | > 10 µM | 29% | > 10 µM |
| CCSC[C@@H]1C[C@](C)(O)C[C@H](c2ccc(F)cc2)O1 | < 1 µM | 42% | > 10 µM |
| C[C@]1(O)C[C@@H](CSC#N)O[C@@H](c2ccc(Br)cc2)C1 | > 10 µM | 32% | > 10 µM |
| CCSC[C@@H]1C[C@](C)(O)C[C@H](c2ccc([N+](=O)[O-])cc2)O1 | > 10 µM | 34% | > 10 µM |
| CCSC[C@@H]1C[C@](C)(O)C[C@H](c2ccc(Cl)cc2)O1 | > 10 µM | 34% | > 10 µM |
| CC(C)Cc1ccc(C(C)C(=O)O)cc1 (configuration not stated) |  | 96% |  |
| CCSC[C@@H]1C[C@](C)(O)C[C@H](c2ccc(Br)cc2)O1 | > 10 µM | 24% | > 10 µM |
